Measurements as given in ChEMBL document CHEMBL4000145, “Discovery and Optimization of a Porcupine Inhibitor” (J Med Chem, 2015).
pIC50: −log10 of the molar value. Values after ≈ are worked out from the molar mass of the structure shown. Active and inactive are the calls of the source. The calls are words filed in the database; no cut-off is given here.

Tests used:
[1] = molecular target: T1, Protein-serine O-palmitoleoyltransferase porcupine (Homo sapiens, UniProt Q9H237); assay: Inhibition of porcupine (unknown origin) expressed in HEK293-STF3A cells assessed as inhibition of Wnt signaling by measuring decrease in beta-catenin-mediated transcriptional activity after 24 hrs by Steady-Glo luciferase assay; format: cell-based
T1 sequence (Q9H237 whole entry): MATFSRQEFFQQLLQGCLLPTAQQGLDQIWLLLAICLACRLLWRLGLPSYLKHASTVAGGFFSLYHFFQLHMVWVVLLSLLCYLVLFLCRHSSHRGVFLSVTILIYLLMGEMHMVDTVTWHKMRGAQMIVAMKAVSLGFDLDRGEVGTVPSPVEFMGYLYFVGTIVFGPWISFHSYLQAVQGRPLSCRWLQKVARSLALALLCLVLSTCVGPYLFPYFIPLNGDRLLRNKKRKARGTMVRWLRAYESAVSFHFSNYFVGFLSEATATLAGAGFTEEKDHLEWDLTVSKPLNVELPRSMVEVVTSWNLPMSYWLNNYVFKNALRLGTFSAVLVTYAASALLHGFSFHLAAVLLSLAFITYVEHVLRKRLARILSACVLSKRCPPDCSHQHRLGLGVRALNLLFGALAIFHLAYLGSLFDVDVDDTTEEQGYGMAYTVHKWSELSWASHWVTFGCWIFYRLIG
Summary of the method: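 HEK293-STF3A cells, 2 × 10⁴ per well, incubated overnight at 37 °C. Serially diluted compound added at final 50 μM to 1.5 nM. After 1 day, Steady-Glo luciferase added for 10 min at room temperature and luminescence read. IC50 derived from the dilution series.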

[2] = Thermodynamic solubility of the compound at pH 7.4; format: physicochemical; details: buffer, read-out: Therm_solubility
Summary of the method: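 Compound at 500 μM from DMSO stock in pH 7.4 buffer, 1.0% DMSO. Incubated 18 h, then vacuum filtered. Filtrate mixed 1:1 with 1-propanol and quantified by UV spectroscopy.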

Cytochrome P450 2D6 = Cytochrome P450 2D6 (Homo sapiens, UniProt P10635); assay: Inhibition of CYP2D6 (unknown origin)
[3] = Permeability of the compound at pH 7.4 by PAMPA assay; format: physicochemical; details: read-out: permeability
[4] = Intrinsic clearance in mouse liver microsomes; format: ADME, microsome; details: read-out: CLH
Cytochrome P450 3A4 = Cytochrome P450 3A4 (Homo sapiens, UniProt P08684); assay: Inhibition of CYP3A4 (unknown origin)
[5] = molecular target: T2, Protein-serine O-palmitoleoyltransferase porcupine (Mus musculus) (UniProt Q9JJJ7); details: 0.2 to 625 nM
T2 sequence (whole entry): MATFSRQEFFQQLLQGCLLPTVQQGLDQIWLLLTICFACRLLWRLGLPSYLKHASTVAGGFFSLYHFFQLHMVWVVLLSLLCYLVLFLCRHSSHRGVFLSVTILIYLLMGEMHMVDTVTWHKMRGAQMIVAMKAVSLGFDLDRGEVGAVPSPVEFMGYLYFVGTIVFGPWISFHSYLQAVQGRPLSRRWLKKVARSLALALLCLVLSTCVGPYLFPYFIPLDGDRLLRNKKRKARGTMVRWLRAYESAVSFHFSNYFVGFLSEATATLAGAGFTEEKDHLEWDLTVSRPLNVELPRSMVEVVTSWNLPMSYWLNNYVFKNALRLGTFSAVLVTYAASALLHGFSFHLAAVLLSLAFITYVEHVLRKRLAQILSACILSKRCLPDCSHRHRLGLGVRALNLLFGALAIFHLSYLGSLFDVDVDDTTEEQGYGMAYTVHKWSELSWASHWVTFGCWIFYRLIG

[6] = AUC (0 to last) in mouse at 5 mg/kg, po; format: ADME, organism-based; design: dose 5 mg/kg, time 0 - last, route oral; details: in vivo
[7] = molecular target: T3, Protein-serine O-palmitoleoyltransferase porcupine (Homo sapiens) (UniProt Q9H237); assay: Inhibition of PORCN-mediated V5-tagged Wnt3A palmitoylation in human HeLa cells at 100 nM measured after over night incubation by Western blot analysis; format: cell-based
T3 sequence (whole entry): T1 sequence (Q9H237 whole entry)
Summary of the method: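 HeLa cells seeded 3 × 10⁶ per 10 cm dish, overnight at 37 °C, then transfected with 5 μg pcDNA3.2/V5-Wnt3a. After 6 h, washed and given 100 μM ω-alkynyl palmitate in medium with 5% fatty-acid-free BSA plus compound (100 nM) or DMSO, overnight at 37 °C. From 600 μg lysate, V5-Wnt3a was immunoprecipitated and click-reacted with biotin azide. Blot read-outs: anti-V5/anti-mouse Dylight 680 for total, streptavidin-Dylight 800 for acylated.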

Mus musculus [8] = assay: Antitumor activity in Balb/c mouse MMTV-Wnt1 model assessed as tumor growth inhibition administered once daily for 14 days via oral gavage; format: functional
Summary of the method: (§1)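 Orthotopic MMTV-Wnt1 tumor fragments implanted in mammary fat pads of Balb/c nude mice. Dosing began 14 days later (day 1), with 10 mice per group and mean tumor volume 103–107 mm³. Oral gavage once daily for 14 days at 10 mL/kg in 50% PEG 400/deionized water. Doses were 1, 3 or 10 mg/kg. Caliper volumes gave %TGI versus vehicle at day 14. Statistics by one-way ANOVA with Dunnett's test.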

[9] = Oral bioavailability in mouse at 5 mg/kg; format: ADME, organism-based; details: in vivo
Mus musculus [10] = assay: Antitumor activity in Balb/c mouse MMTV-Wnt1 model assessed as tumor growth inhibition at 3 mg/kg administered once daily for 14 days via oral gavage relative to vehicle treated control; format: functional; details: 336 h, read-out: TGI; summary of the method: as §1
[11] = Cmax in mouse at 5 mg/kg, po; format: ADME, organism-based; design: dose 5 mg/kg, route oral; details: in vivo
Mus musculus [12] = assay: Antitumor activity in Balb/c mouse MMTV-Wnt1 model assessed as tumor growth inhibition at 1 mg/kg administered once daily for 14 days via oral gavage relative to vehicle treated control; format: functional; details: 336 h, read-out: TGI; summary of the method: as §1
[13] = Half life in mouse at 1 mg/kg, iv; format: ADME, organism-based; details: in vivo
HT-1080 = assay: Inhibition of luciferase expression in human HT1080 cells after 24 hrs; format: functional, cell-based
Summary of the method: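 HT1080 cells seeded at 150 000 per well a day before transfection. Transfected with control or murine PORCN plasmid (100 ng) plus Wnt/β-catenin reporter (550 ng) and Wnt3a (50 ng). Treated with serial dilutions from 625 to 0.2 nM at 0.1% DMSO final. Luciferase measured in lysate 24 h post-transfection.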

Mus musculus [14] = assay: Antitumor activity in Balb/c mouse MMTV-Wnt1 model assessed as tumor growth inhibition at 10 mg/kg administered once daily for 14 days via oral gavage relative to vehicle treated control; format: functional; details: 336 h, read-out: TGI; summary of the method: as §1
HEK293 = assay: Inhibition of beta-catenin-mediated transcriptional activity in Wnt3A knock out HEK293-STF cells preincubated for 4 hrs followed by Wnt-3A conditioned medium addition measured after 24 hrs by Steady-Glo luciferase assay; details: Homo sapiens
[15] = Oral bioavailability in mouse; format: ADME, organism-based; details: in vivo
[16] = Cytotoxicity against HEK293 cells assessed as cell viability after 1 day by CellTiter-Glo luminescent assay; details: human

Cytochrome P450 2D6, sequence (P10635 whole entry): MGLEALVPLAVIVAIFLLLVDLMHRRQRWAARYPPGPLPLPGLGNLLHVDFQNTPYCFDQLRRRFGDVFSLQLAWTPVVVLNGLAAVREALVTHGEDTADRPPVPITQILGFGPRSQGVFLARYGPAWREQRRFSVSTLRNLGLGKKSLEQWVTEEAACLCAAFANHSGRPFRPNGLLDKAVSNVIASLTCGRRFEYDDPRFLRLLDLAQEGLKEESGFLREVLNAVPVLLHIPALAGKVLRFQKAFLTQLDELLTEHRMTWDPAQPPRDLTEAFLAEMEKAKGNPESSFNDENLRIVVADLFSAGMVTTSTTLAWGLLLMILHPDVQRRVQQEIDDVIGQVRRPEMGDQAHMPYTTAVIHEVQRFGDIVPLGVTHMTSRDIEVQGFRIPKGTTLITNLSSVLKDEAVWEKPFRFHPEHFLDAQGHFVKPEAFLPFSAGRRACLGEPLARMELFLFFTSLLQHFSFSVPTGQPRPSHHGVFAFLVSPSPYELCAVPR
Cytochrome P450 3A4, sequence (P08684 whole entry): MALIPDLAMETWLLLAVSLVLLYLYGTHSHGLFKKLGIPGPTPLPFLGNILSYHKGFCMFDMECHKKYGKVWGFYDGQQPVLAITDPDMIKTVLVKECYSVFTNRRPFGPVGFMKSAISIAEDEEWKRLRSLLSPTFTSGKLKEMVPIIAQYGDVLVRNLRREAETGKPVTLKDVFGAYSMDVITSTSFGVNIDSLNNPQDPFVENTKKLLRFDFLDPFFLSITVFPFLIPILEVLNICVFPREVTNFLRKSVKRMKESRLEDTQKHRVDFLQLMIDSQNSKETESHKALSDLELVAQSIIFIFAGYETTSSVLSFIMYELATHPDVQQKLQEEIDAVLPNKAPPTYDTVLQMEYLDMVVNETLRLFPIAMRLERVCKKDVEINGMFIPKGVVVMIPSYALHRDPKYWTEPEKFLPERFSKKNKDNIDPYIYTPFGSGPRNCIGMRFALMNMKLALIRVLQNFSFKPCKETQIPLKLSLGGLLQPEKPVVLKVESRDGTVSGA

In the case of `O=C(COc1ccc(-c2ccn[nH]2)cc1)Nc1ccc(-c2ccccc2)cc1`, the pIC50 [1] was less than 4.30.
In the case of `O=C(COc1ccc(-n2cccc2)cc1)Nc1ccc(-c2ccccc2)cc1`, the pIC50 [1] was less than 4.30.
In the case of `C[C@H](Nc1ccc(-c2ccnn2C)nc1)C(=O)Nc1ccc(-c2cccnc2)nc1`, the pIC50 [1] was 8.00, the solubility thermodynamic [2] was 102 µg/mL (≈ 255 µM) and the pIC50 (Cytochrome P450 2D6) was 5.48. The Papp [3] was 26.8 ×10⁻⁶ cm/s, the microsomal CLint [4] was 8 µL/min/mg and the pIC50 (Cytochrome P450 3A4) was less than 4.70.
`C[C@H](Oc1ccc(-n2ccnc2)cc1)C(=O)Nc1ccc(-c2ccccc2)cc1` gave a pIC50 [1] of 8.15 and a microsomal CLint [4] of 85 µL/min/mg.
For `C[C@H](Nc1ccc(-c2ccnn2C)nc1)C(=O)Nc1ccc(-c2cccnc2)cn1`, the inhibition [5] was “Active”, the pIC50 [1] was 9.00 and the AUC(0-t) [6] was 12300 ng·h/mL. The solubility thermodynamic [2] was 72.5 µg/mL (≈ 181 µM), the inhibition [7] was “Active” and the TGI (Mus musculus [8]) was “Dose-dependent effect”. It also gave a bioavailability [9] of 106%, a pIC50 (Cytochrome P450 2D6) of 5.10 and an inhibition in vivo at 3 mg/kg (Mus musculus [10]) of 71%. For the same compound, the Cmax [11] was 4270 ng/mL, the inhibition in vivo at 1 mg/kg (Mus musculus [12]) was 50% and the Papp [3] was 50.6 ×10⁻⁶ cm/s. For the same compound, the microsomal CLint [4] was 8 µL/min/mg, the half-life [13] was 114 min and the pIC50 (Cytochrome P450 3A4) was less than 4.70. For the same compound, the inhibition (HT-1080) was “Dose-dependent effect” and the inhibition in vivo at 10 mg/kg (Mus musculus [14]) was 91%.
In the case of `C[C@H](Nc1ccc(-n2ccnc2)cc1)C(=O)Nc1ccc(-c2ccccc2)cn1`, the pIC50 [1] was 8.30 and the microsomal CLint [4] was 3.5 µL/min/mg.
In the case of `Cn1nccc1-c1ccc(OCC(=O)Nc2ccc(-c3ccccc3)cc2)cc1`, the pIC50 [1] was 8.40, the pIC50 (Cytochrome P450 2D6) was less than 4.70 and the pIC50 (Cytochrome P450 3A4) was less than 4.70.
With `O=C(COc1ccc(-n2ccnc2)cc1)Nc1ccc(-c2ccccc2)cc1` the pIC50 (HEK293) was less than 4.52, the pIC50 [1] was 7.72 to 7.82 and the bioavailability [15] was less than 1%. For the same compound, the solubility thermodynamic [2] was less than 1 µg/mL, the inhibition [7] was “Active” and the CC50 at 24 h [16] was greater than 50 µM. It also gave a Papp [3] of less than 1 ×10⁻⁶ cm/s and a microsomal CLint [4] of 37 µL/min/mg.
For `O=C(COc1ccc(-c2cnco2)cc1)Nc1ccc(-c2ccccc2)cc1`, the pIC50 [1] was 7.38, the pIC50 (Cytochrome P450 2D6) was less than 4.70 and the pIC50 (Cytochrome P450 3A4) was less than 4.70.
With `Cc1nccn1-c1ccc(OCC(=O)Nc2ccc(-c3ccccc3)cc2)cc1` the pIC50 [1] was 8.70, the pIC50 (Cytochrome P450 2D6) was 5.72 and the pIC50 (Cytochrome P450 3A4) was 5.28.
`O=C(CNc1ccc(-n2ccnc2)cc1)Nc1ccc(-c2ccccc2)cc1` gave a pIC50 [1] of 7.52 and a microsomal CLint [4] of 11 µL/min/mg.
Compound `C[C@@H](Nc1ccc(-n2ccnc2)cc1)C(=O)Nc1ccc(-c2ccccc2)cn1` has a pIC50 [1] of 6.16 and a microsomal CLint [4] of 12 µL/min/mg.
For `C[C@@H](Oc1ccc(-n2ccnc2)cc1)C(=O)Nc1ccc(-c2ccccc2)cc1`, the pIC50 [1] was 6.89, the inhibition [7] was “Active” and the microsomal CLint [4] was 63 µL/min/mg.
`C[C@H](Nc1ccc(-c2ccnn2C)nc1)C(=O)Nc1ccc(-c2ccccc2)cn1` gave a pIC50 [1] of 9.00, a solubility thermodynamic [2] of 4 µg/mL (≈ 10 µM) and a pIC50 (Cytochrome P450 2D6) of less than 4.70. It also gave a Papp [3] of 113 ×10⁻⁶ cm/s, a microsomal CLint [4] of 8 µL/min/mg and a pIC50 (Cytochrome P450 3A4) of less than 4.70.
Compound `O=C(Nc1ccc(-c2ccccc2)cc1)[C@H]1CCCN1c1ccc(-n2ccnc2)cc1` has a pIC50 [1] of 4.48.
For `O=C(Nc1ccc(-c2ccccc2)cc1)[C@@H]1CCCN1c1ccc(-n2ccnc2)cc1`, the pIC50 [1] was 7.40 and the microsomal CLint [4] was 18 µL/min/mg.
